PfG6PD inh = PfG6PD enzyme inhibitors, primary screen, biochemical, fluorescence intensity, uHTS; 350,000 tested, 0.78% active; glucose-6-phosphate dehydrogenase-6-phosphogluconolactonase (Plasmodium falciparum 3D7); PfGluPho enzyme, NADPH resazurin-diaphorase fluorescence; inhibition, % at 20 µM;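 active means inhibition reaching at least a set limit at 20 µM in the primary screen, cut at about 59% in these data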;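 further: 0% = DMSO wells with substrate and 100% = DMSO wells lacking glucose-6-phosphate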
Diaph inh CS = diaphorase inhibitors and chemical oxidizers, primary screen, counter-screen for diaphorase-coupled primary assays, biochemical, uHTS, resorufin fluorescence | diaphorase resazurin-to-resorufin fluorescence, NADH, 16 min; bacterial (C. kluyveri) enzyme, not human | inhibition, % at 20 µM | 190,000 tested, 0.69% active | AID 1217, 2008;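 active means primary screen inhibition at 20 µM above a set limit, cut at about 50% in these data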;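 further: plate controls were DMSO with full reaction for no effect and wells lacking NADH for full effect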
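Assay system: diaphorase enzyme from Clostridium kluyveri; Input: enzyme working solution with 0.14 U/mL diaphorase; Timing: 16 min at room temperature; Technique: resorufin fluorescence, excitation 544 nm, emission 590 nm; Benchmarks: positive control minus NADH, DMSO neutral control.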
Diaph act CS = compounds boosting diaphorase resazurin reduction – biochemical, uHTS, resorufin fluorescence, counter-screen for diaphorase-coupled primary assays, primary screen | Diaphorase/resazurin coupled assay, 16 min; stronger effect = higher value; 1 = vehicle wells, 0 = NADH-free wells | activation factor at 20 µM | 190,000 tested, 0.005% active | AID 1229, 2008;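 active means diaphorase activity raised at least twofold by the compound at 20 µM; inactive means activation factor below 2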
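Material: purified diaphorase enzyme from Clostridium kluyveri / Medium: HEPES pH 7.4 buffer with MgCl2 and Tween 20 / Schedule: enzyme reaction of 16 min at room temperature / Measured by: resorufin fluorescence, excitation 544 nm, emission 590 nm / Evaluation: rise in resorufin formation, marking diaphorase activation or chemical reduction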
G6PDH counter = L. mesenteroides G6PDH inhibitors, counter-screen for G6PDH-coupled screening assays, biochemical, Leuconostoc mesenteroides enzyme. glucose-6-phosphate dehydrogenase [Leuconostoc mesenteroides]. Purified L. mesenteroides G6PDH, diaphorase/resazurin coupled fluorescence, 45 min. inhibition, % at 5 µM. 200,000 tested, 0.12% active; in the data active means inhibition above about 50%
HKDC1 inhibitor = HKDC1 hexokinase inhibitors, primary screen, biochemical, fluorescence, uHTS; Q2TB90; 340,000 tested, 0.16% active; AID 493160, 2011; recombinant HKDC1, G6PDH/diaphorase resazurin coupled fluorescence; inhibition, % at 20 µM;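 active means inhibition above about 35% when tested at 20 µM, limit read from the data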;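 further: plate controls were DMSO wells with enzyme for no effect and DMSO wells lacking enzyme for full effect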
Target sequence (Q2TB90 whole entry, looked up): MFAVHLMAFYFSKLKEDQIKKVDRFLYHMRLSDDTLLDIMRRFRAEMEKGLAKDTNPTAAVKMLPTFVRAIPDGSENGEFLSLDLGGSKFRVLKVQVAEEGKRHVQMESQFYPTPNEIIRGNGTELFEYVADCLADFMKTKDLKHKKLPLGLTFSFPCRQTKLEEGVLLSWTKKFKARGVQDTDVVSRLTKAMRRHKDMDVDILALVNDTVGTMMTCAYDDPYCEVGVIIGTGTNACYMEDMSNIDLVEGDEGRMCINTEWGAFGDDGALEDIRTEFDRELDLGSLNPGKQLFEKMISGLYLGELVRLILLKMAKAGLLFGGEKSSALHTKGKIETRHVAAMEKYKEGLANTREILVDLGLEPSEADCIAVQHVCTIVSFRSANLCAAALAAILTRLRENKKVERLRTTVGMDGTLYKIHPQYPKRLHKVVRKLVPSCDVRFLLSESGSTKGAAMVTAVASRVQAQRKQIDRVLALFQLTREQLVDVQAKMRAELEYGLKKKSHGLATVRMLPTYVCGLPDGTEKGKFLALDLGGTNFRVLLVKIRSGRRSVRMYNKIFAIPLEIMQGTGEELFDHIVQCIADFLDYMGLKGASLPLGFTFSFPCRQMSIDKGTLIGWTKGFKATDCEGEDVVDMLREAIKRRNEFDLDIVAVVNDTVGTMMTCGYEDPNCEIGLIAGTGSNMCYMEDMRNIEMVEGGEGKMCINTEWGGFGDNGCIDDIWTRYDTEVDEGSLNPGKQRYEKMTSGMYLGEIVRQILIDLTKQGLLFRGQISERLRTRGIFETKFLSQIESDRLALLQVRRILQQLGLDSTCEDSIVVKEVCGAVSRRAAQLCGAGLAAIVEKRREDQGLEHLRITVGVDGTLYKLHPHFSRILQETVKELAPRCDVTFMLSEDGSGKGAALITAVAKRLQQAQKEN
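Material – in-house recombinant HK5 (HKDC1) enzyme · Quantity – HKDC1 at 5 µg/mL · Buffer or medium – pH 8.0 Tris buffer with 10 mM MgCl2 · Reagent – glucose with 1 mM ATP · Dosing – single 20 µM dose · Times – reaction time 90 min, room temperature, protected from light · Technique – resorufin fluorescence at 613 nm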
PfG6PD confirm = PfG6PD inhibitors, hit retest, confirmation, biochemical, fluorescence intensity, single concentration. 2,400 tested, 34% active. recombinant PfGluPho, NADPH-diaphorase-resazurin fluorescence. shares compounds with PfG6PD inh. inhibition, % at 20 µM;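 active means inhibition of at least 50% at 20 µM in any single replicate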;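 further: 0% = DMSO with substrate and 100% = DMSO lacking glucose-6-phosphate substrate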
Diaph ctr 10uM = diaphorase inhibitors and chemical oxidizers, confirmation, counter-screen for P. falciparum G6PD inhibitor project, biochemical, fluorescence intensity, 10 µM NADPH; shares compounds with PfG6PD inh; diaphorase-coupled resazurin reduction, NADPH 10 uM; inhibition, % at 20 µM; 820 tested, 39% active; AID 504862, 2011;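 active means average inhibition reaching 50% or more with the compound at 20 µM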;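 further: resorufin red fluorescence formed as diaphorase reduces resazurin using NADPH; 0% = DMSO with enzyme and 100% = DMSO without enzyme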
Diaph ctr 30uM = diaphorase inhibitors and chemical oxidizers, confirmation, counter-screen for P. falciparum G6PD inhibitor project, biochemical, fluorescence intensity, 30 µM NADPH | Diaphorase/resazurin coupled assay, resorufin fluorescence | shares compounds with PfG6PD inh | inhibition, % at 20 µM | 820 tested, 29% active | AID 504863, 2011;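 active means inhibition averaging 50% or more, tested at 20 µM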;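 further: 0% = DMSO with enzyme and 100% = DMSO wells lacking diaphorase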
* marks the source's active call; other numbers are inactive results; . = not tested or not shown. Rows were chosen to be rich in hits. Some 1.2% of all compounds tested hit in one or more screens of this group.

SMILES | PfG6PD inh | Diaph inh CS | Diaph act CS | G6PDH counter | HKDC1 inhibitor | PfG6PD confirm | others
C=CCc1c(C)c(C#N)c2nc3ccccc3n2c1N1CCCCC1 | -21 | . | . | . | 3 | .
CCCn1c(=N)n(CC(=O)c2ccc(Cl)cc2)c2ccccc21 | 30 | . | . | . | -2 | .
O=C(NC1CCCCC1)C1CCN(C(=O)c2ccc(Cl)cc2)CC1 | 0 | . | . | . | -3 | .
O=C(Cn1sc2ccccc2c1=O)Nc1ccc(Br)cc1 | 123* | . | . | . | . | 91* | Diaph ctr 10uM=-8;Diaph ctr 30uM=5
COc1cc(NCc2ccccc2)c2ncn(Cc3ccccc3)c2c1 | 66* | . | . | . | 13 | 50* | Diaph ctr 10uM=-11;Diaph ctr 30uM=-10
Oc1ccc(N2CCN(Cc3c(-c4ccccc4)nc4ccccn34)CC2)cc1 | 59* | . | . | . | 2 | -1
CCCC#Cc1ccc2c(c1)O[C@H](CN(C)C(=O)CC1CC1)[C@H](C)CN([C@@H](C)CO)S2(=O)=O | 43 | . | . | . | . | .
Clc1ccc(Sc2oc(/C=N/n3cnnc3)cc2Br)cc1 | 50 | 32 | 0.7 | 4 | -1 | .
S=C1SCCCN1Cc1ccc(Cl)cc1 | 4 | . | . | . | . | .
COc1ccc(NC(=O)Nc2cccc([N+](=O)[O-])c2)cc1Cl | 61* | 4 | 1 | -29 | -8 | 10
COc1ccc(CNC(=O)c2sc(=S)n(-c3ccc(OC)cc3)c2N)cc1 | 63* | 19 | 0.8 | -1 | -14 | -1
Cc1nc2c(o1)C(=O)c1ccccc1C2=Nc1ccccc1 | 104* | . | . | . | 10 | 50* | Diaph ctr 10uM=53*;Diaph ctr 30uM=48
CN(C)c1ccc(N=Nc2ccccc2C(=O)OCC(=O)N(C)c2ccccc2)cc1 | -21 | 15 | 0.8 | -47 | 1 | .
COc1ccc2nc(NC(=S)N(C)C)sc2c1 | 70* | 5 | 0.9 | 4 | -10 | 13
C[C@H](CO)N1C[C@H](C)[C@@H](CN(C)S(=O)(=O)c2ccc3c(c2)OCCCO3)OCc2cn(nn2)CCCC1=O | 0 | . | . | . | . | .
CCc1cc2c(=O)c(-c3nc(C)cs3)coc2cc1O | 76* | . | . | . | -6 | 30
COc1cc2c(cc1NC(=O)CSc1ccc(C)cc1)oc1ccccc12 | 20 | 31 | 0.7 | 1 | 9 | .
Cc1cc2ncn(-c3ncccc3[N+](=O)[O-])c2cc1C | 76* | . | . | . | -1 | -21
CCN(CC)C(=O)C1=C(C)N(Cc2ccc(C(C)(C)C)cc2)C(=O)C(CC(=O)NCC2CCCCC2)C1 (configuration not stated) | -8 | . | . | . | . | .
CCOc1ccc(Nc2nc3cc(S(=O)(=O)N(CC)CC)ccc3o2)cc1 | 62* | 8 | 0.9 | 6 | -8 | 18
Brc1cccc(Nc2nc(-c3cccnc3)cs2)c1 | 60* | . | . | . | -1 | -14
Cn1cc(C2=C(c3ccc(Cl)cc3Cl)C(=O)NC2=O)c2ccccc21 | 66* | . | . | . | 5 | -1
COc1cnn(-c2ccc(C)cc2)c(=O)c1SCc1ccccc1 | 66* | 22 | 0.8 | 0 | -1 | 3
CC(=O)OCC1=C(C(=O)O)N2C(=O)[C@@H](NC(=O)Cc3ccccc3)[C@H]2SC1 | 1 | . | . | . | 3 | .
O=S(=O)(NCc1csc(-c2ccccc2)n1)c1ccc(Cl)s1 | 99* | 5 | 1 | 18 | 1 | 48* | Diaph ctr 10uM=43;Diaph ctr 30uM=41
SMILES | PfG6PD inh | Diaph inh CS | Diaph act CS | G6PDH counter | HKDC1 inhibitor | PfG6PD confirm | others
O=c1c2ccccc2[nH]c2ccc(F)cc12 | 14 | 10 | 0.9 | 4 | -4 | .
O=S(=O)(NCc1nnnn1-c1ccc(F)cc1)c1ccc(F)cc1 | 0 | . | . | . | . | .
CN(C(=O)c1cc2n(n1)C(C(F)(F)F)CC(c1ccco1)N2)c1ccccc1 (configuration not stated) | 94* | 7 | 0.9 | 5 | -6 | 66* | Diaph ctr 10uM=80*;Diaph ctr 30uM=53*
COc1ccc(OC)c(/C=N\NC(=O)CSc2nnc(CCCc3ccc(OC)c(C)c3)o2)c1 | 96* | 15 | 0.8 | 4 | 2 | 22
Nc1c(C(=O)NCc2cccnc2)sc(=S)n1-c1ccccc1 | 49 | -2 | 1 | 2 | -3 | 43
O=C(NCCc1c[nH]c2ccccc12)c1ccc([N+](=O)[O-])o1 | 7 | . | . | . | . | .
Cc1ccc(-n2cc(CN3CCN(C(=O)c4ncn[nH]4)CC3)c(-c3ccc(F)cc3)n2)cc1 | 24 | . | . | . | -6 | .
CCCCOc1ccc(Cc2n[nH]c(=S)n2N)cc1 | 61* | 7 | 0.9 | 26 | 0 | 50* | Diaph ctr 10uM=-20;Diaph ctr 30uM=-17
COc1ccc(N2CCN(CCCn3cnc4c(OC)ncnc43)CC2)cc1 | 4 | . | . | . | . | .
CC(=O)NC(c1ccc(C)cc1)c1cc(Cl)c2cccnc2c1O (configuration not stated) | -10 | . | . | . | -26 | .
CC1=CN2C(=N)/C(=C/c3ccc([N+](=O)[O-])o3)C(=O)N=C2S1 | 59* | 50 | 0.5 | -28 | 1 | 73* | Diaph ctr 10uM=26;Diaph ctr 30uM=35
COc1ccccc1NC(=O)CCCCCN1C(=O)c2cccc([N+](=O)[O-])c2C1=O | 13 | . | . | . | -5 | .
CCN(CC)c1ncnc2c1sc1nc(C)cc(C)c12 | 72* | 22 | 0.8 | 12 | 13 | 36
COc1ccc(NC(=O)c2ccc3ccccc3c2)cc1 | 9 | . | . | . | -5 | .
CCCCN1C(=O)C(CC(=O)NCCN2CCOCC2)CC(C(=O)N(C(C)C)C(C)C)=C1C (configuration not stated) | -2 | . | . | . | . | .
COc1ccc(-c2cn3nc(C)c(C)nc3n2)cc1OC | 6 | . | . | . | 3 | .
Cc1ccc2nc(-c3sc4nc(C)cc(C)c4c3N)[nH]c2c1 | 77* | 2 | 1 | 2 | 0 | 12
COc1cnn(-c2ccccc2)c(=O)c1SCc1ccc(Cl)cc1Cl | 66* | 29 | 0.7 | -3 | 10 | -3
Fc1ccc(-c2nc3ccc(Br)cn3c2Cc2ccccc2)cc1 | 67* | . | . | . | . | -12
C[C@@H]1CNC(=O)c2c(C(=O)NCC(=O)OC(C)(C)C)ncn21 | 13 | . | . | . | . | .
O=C1CCCC(O)=C1C(C#Cc1ccccc1)C1=C(O)CCCC1=O | 64* | 25 | 0.7 | -19 | 29 | 40
N#Cc1c(C#N)c(SSc2c(C#N)c(C#N)c(N)n2-c2ccccc2)n(-c2ccccc2)c1N | 111* | . | . | . | -1 | 61* | Diaph ctr 10uM=-12;Diaph ctr 30uM=-18
